Test results as given in ChEMBL document CHEMBL1121371, “Antihypertensive 5,6-diarylpyridazin-3-ones” (1980).
Where “and” joins values, the source holds several entries; their conditions need not be identical. Identical values can stand only once.

Tests used:
[1] = system: Rattus norvegicus; assay: Antihypertensive activity in spontaneously hypertensive rats was measured as average blood pressure at 10 mg/kg, p.o. before predose; type: functional; conditions: route oral
Method in brief: (§1)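 Spontaneously hypertensive rats aged 12 to 16 weeks, in groups of five with systolic pressure of 170 mmHg or more. Oral dosing as a solution or suspension in 0.25% methylcellulose, 5 mL/kg, with a vehicle control group. Tail-cuff systolic pressure was read predose and 4 and 24 h after each of two doses. Values were compared with predose by Student's t test.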

[2] = system: Rattus norvegicus; assay: Antihypertensive activity in spontaneously hypertensive rats was measured as average blood pressure at 10 mg/kg, p.o. after 24 hours of postdose-1; type: functional; conditions: route oral; method in brief: as §1
[3] = system: Rattus norvegicus; assay: Antihypertensive activity in spontaneously hypertensive rats was measured as average blood pressure at 10 mg/kg, p.o. after 24 hours of postdose-2; type: functional; conditions: route oral; method in brief: as §1
[4] = system: Rattus norvegicus; assay: Antihypertensive activity in spontaneously hypertensive rats was measured as average blood pressure at 10 mg/kg, p.o. after 4 hours of postdose-1.; type: functional; conditions: route oral; method in brief: as §1
[5] = system: Rattus norvegicus; assay: Antihypertensive activity in spontaneously hypertensive rats was measured as average blood pressure at 10 mg/kg, p.o. after 4 hours of postdose-2; type: functional; conditions: route oral; method in brief: as §1
[6] = system: Rattus norvegicus; assay: Antihypertensive activity in […] hypertensive rats was measured as average blood pressure at 50 mg/kg, p.o. before predose; type: functional; conditions: route oral
[7] = system: Rattus norvegicus; assay: Antihypertensive activity in spontaneously hypertensive rats was measured as average blood pressure at 100 mg/kg, p.o. after 24 hours of postdose-1.; type: functional; conditions: route oral; method in brief: as §1
[8] = system: Rattus norvegicus; assay: Antihypertensive activity in spontaneously hypertensive rats was measured as average blood pressure at 100 mg/kg, po after 24 hours of postdose-2; type: functional; method in brief: as §1
[9] = system: Rattus norvegicus; assay: Antihypertensive activity in […] hypertensive rats was measured as average blood pressure at 100 mg/kg, p.o. after 24 hours of postdose-1; type: functional; conditions: route oral
[10] = system: Rattus norvegicus; assay: Antihypertensive activity in […] hypertensive rats was measured as average blood pressure at 100 mg/kg, p.o. after 24 hours of postdose-2; type: functional; conditions: route oral
[11] = system: Rattus norvegicus; assay: Antihypertensive activity in […] hypertensive rats was measured as average blood pressure at 100 mg/kg, p.o. after 4 hours of postdose-1; type: functional; conditions: route oral
[12] = system: Rattus norvegicus; assay: Antihypertensive activity in […] hypertensive rats was measured as average blood pressure at 100 mg/kg, p.o. after 4 hours of postdose-1.; type: functional; conditions: route oral
[13] = system: Rattus norvegicus; assay: Antihypertensive activity in […] hypertensive rats was measured as average blood pressure at 100 mg/kg, po after 4 hours of postdose-2; type: functional
[14] = system: Rattus norvegicus; assay: Antihypertensive activity in […] hypertensive rats was measured as average blood pressure at 100 mg/kg, p.o. before predose; type: functional; conditions: route oral
[15] = system: Rattus norvegicus; assay: Antihypertensive activity in […] hypertensive rats was measured as average blood pressure at 50 mg/kg, p.o. after 24 hours of postdose-1; type: functional; conditions: route oral
[16] = system: Rattus norvegicus; assay: Antihypertensive activity in spontaneously hypertensive rats was measured as average blood pressure at 30 mg/kg, p.o. after 24 hours of postdose-1; type: functional; conditions: route oral; method in brief: as §1
[17] = system: Rattus norvegicus; assay: Antihypertensive activity in spontaneously hypertensive rats was measured as average blood pressure at 30 mg/kg, p.o. after 24 hours of postdose-2; type: functional; conditions: route oral; method in brief: as §1
[18] = system: Rattus norvegicus; assay: Antihypertensive activity in spontaneously hypertensive rats was measured as average blood pressure at 30 mg/kg, po after 4 hours of postdose-1.; type: functional; method in brief: as §1
[19] = system: Rattus norvegicus; assay: Antihypertensive activity in spontaneously hypertensive rats was measured as average blood pressure at 30 mg/kg, p.o. after 4 hours of postdose-2; type: functional; conditions: route oral; method in brief: as §1
[20] = system: Rattus norvegicus; assay: Antihypertensive activity in spontaneously hypertensive rats was measured as average blood pressure at 30 mg/kg, p.o. before predose; type: functional; conditions: route oral; method in brief: as §1
[21] = system: Rattus norvegicus; assay: Antihypertensive activity in […] hypertensive rats was measured as average blood pressure at 50 mg/kg, p.o. after 24 hours of postdose-2; type: functional; conditions: route oral
[22] = system: Rattus norvegicus; assay: Antihypertensive activity in […] hypertensive rats was measured as average blood pressure at 50 mg/kg, p.o. after 4 hours of postdose-1; type: functional; conditions: route oral
[23] = system: Rattus norvegicus; assay: Antihypertensive activity in […] hypertensive rats was measured as average blood pressure at 50 mg/kg, p.o. after 4 hours of postdose-2; type: functional; conditions: route oral
[24] = system: Rattus norvegicus; assay: Antihypertensive activity in spontaneously hypertensive rats was measured as average blood pressure at 100 mg/kg, p.o. after 4 hours of postdose; type: functional; conditions: route oral; method in brief: as §1
[25] = system: Rattus norvegicus; assay: Antihypertensive activity in spontaneously hypertensive rats was measured as average blood pressure at 100 mg/kg, p.o. after 4 hours of postdose-2; type: functional; conditions: route oral; method in brief: as §1
[26] = system: Rattus norvegicus; assay: Antihypertensive activity in spontaneously hypertensive rats was measured as average blood pressure at 100 mg/kg, p.o. before predose; type: functional; conditions: route oral; method in brief: as §1
[27] = system: Rattus norvegicus; assay: Antihypertensive activity in spontaneously hypertensive rats was measured as increase in heart rate at 10 mg/kg peroral dose; (+)=Increased heart rate; type: functional, organism-based; set-up: dose 10 mg/kg
[28] = system: Rattus norvegicus; assay: Antihypertensive activity in spontaneously hypertensive rats was measured as increase in heart rate at 30 mg/kg peroral dose; (+)=Increased heart rate; type: functional, organism-based; set-up: dose 30 mg/kg
[29] = system: Rattus norvegicus; assay: Antihypertensive activity in spontaneously hypertensive rats was measured as increase in heart rate at 100 mg/kg peroral dose; (+)=Increased heart rate; type: functional, organism-based; set-up: dose 100 mg/kg
[30] = system: Rattus norvegicus; assay: Antihypertensive activity in DOCA hypertensive rats was measured as average blood pressure at 25 mg/kg, po before predose
[31] = system: Rattus norvegicus; assay: Antihypertensive activity in DOCA hypertensive rats was measured as average blood pressure at 10 mg/kg, p.o. before predose; conditions: route oral
[32] = system: Rattus norvegicus; assay: Antihypertensive activity in DOCA hypertensive rats was measured as average blood pressure at 10 mg/kg, p.o. after 4 hours of postdose-2; conditions: route oral
[33] = system: Rattus norvegicus; assay: Antihypertensive activity in DOCA hypertensive rats was measured as average blood pressure at 25 mg/kg, p.o. after 4 hours of postdose-2; conditions: route oral
[34] = system: Rattus norvegicus; assay: Antihypertensive activity in DOCA hypertensive rats was measured as average blood pressure at 10 mg/kg, p.o. after 24 hours of postdose-1; conditions: route oral
[35] = system: Rattus norvegicus; assay: Antihypertensive activity in DOCA hypertensive rats was measured as average blood pressure at 10 mg/kg, p.o. after 24 hours of postdose-2; conditions: route oral
[36] = system: Rattus norvegicus; assay: Antihypertensive activity in DOCA hypertensive rats was measured as average blood pressure at 10 mg/kg, p.o. after 4 hours of postdose-1.; conditions: route oral
[37] = system: Rattus norvegicus; assay: Antihypertensive activity in DOCA hypertensive rats was measured as average blood pressure at 25 mg/kg, p.o. after 24 hours of postdose-1; conditions: route oral
[38] = system: Rattus norvegicus; assay: Antihypertensive activity in DOCA hypertensive rats was measured as average blood pressure at 25 mg/kg, p.o. after 24 hours of postdose-2; conditions: route oral
[39] = system: Rattus norvegicus; assay: Antihypertensive activity in spontaneously hypertensive rats was measured as average blood pressure at 100 mg/kg, p.o. after 4 hours of postdose-1; type: functional; conditions: route oral; method in brief: as §1
[40] = species on record: Rattus norvegicus; assay: Antihypertensive activity in spontaneously hypertensive rats was measured; (+)=Increased heart rate; type: functional, organism-based
[41] = system: Rattus norvegicus; assay: Antihypertensive activity in spontaneously hypertensive rats was measured as average blood pressure at 75 mg/kg, p.o. after 24 hours of postdose-1; type: functional; conditions: route oral
[42] = system: Rattus norvegicus; assay: Antihypertensive activity in spontaneously hypertensive rats was measured as average blood pressure at 75 mg/kg, p.o. after 24 hours of postdose-2; type: functional; conditions: route oral
[43] = system: Rattus norvegicus; assay: Antihypertensive activity in spontaneously hypertensive rats was measured as average blood pressure at 75 mg/kg, po after 4 hours of postdose-1.; type: functional
[44] = system: Rattus norvegicus; assay: Antihypertensive activity in spontaneously hypertensive rats was measured as average blood pressure at 75 mg/kg, p.o. after 4 hours of postdose-2; type: functional; conditions: route oral
[45] = system: Rattus norvegicus; assay: Antihypertensive activity in spontaneously hypertensive rats was measured as average blood pressure at 75 mg/kg, p.o. before predose; type: functional; conditions: route oral
[46] = system: Rattus norvegicus; assay: Antihypertensive activity in spontaneously hypertensive rats was measured as average blood pressure at 25 mg/kg, p.o. after 24 hours of postdose-1; type: functional; conditions: route oral; method in brief: as §1
[47] = system: Rattus norvegicus; assay: Antihypertensive activity in spontaneously hypertensive rats was measured as average blood pressure at 25 mg/kg, p.o. after 24 hours of postdose-2; type: functional; conditions: route oral; method in brief: as §1
[48] = system: Rattus norvegicus; assay: Antihypertensive activity in spontaneously hypertensive rats was measured as average blood pressure at 25 mg/kg, p.o. after 4 hours of postdose-1.; type: functional; conditions: route oral; method in brief: as §1
[49] = system: Rattus norvegicus; assay: Antihypertensive activity in spontaneously hypertensive rats was measured as average blood pressure at 25 mg/kg, p.o. after 4 hours of postdose-2; type: functional; conditions: route oral; method in brief: as §1
[50] = system: Rattus norvegicus; assay: Antihypertensive activity in spontaneously hypertensive rats was measured as average blood pressure at 25 mg/kg, p.o. before predose; type: functional; conditions: route oral; method in brief: as §1
[51] = system: Rattus norvegicus; assay: Antihypertensive activity in spontaneously hypertensive rats was measured as average blood pressure at 100 mg/kg, p.o. after 24 hours of postdose; type: functional; conditions: route oral; method in brief: as §1
[52] = system: Rattus norvegicus; assay: Antihypertensive activity in spontaneously hypertensive rats was measured as change in heart rate at 100 mg/kg peroral dose; No significant change is heart rate; type: functional; conditions: route oral

Compound `CC(=O)c1c(-c2ccc(Cl)cc2)c(-c2ccc(Cl)cc2)nn(CCO)c1=O` has a BP [1] of 202 mmHg, a BP [2] of 203 mmHg and a BP [3] of 197 mmHg. For the same compound, the BP [4] was 187 mmHg, the BP [5] was 191 mmHg and the BP [6] was 224 mmHg. For the same compound, the BP [7] was 185 mmHg, the BP [8] was 193 mmHg and the BP [9] was 178 mmHg and 125 mmHg. For the same compound, the BP [10] was 195 mmHg and 130 mmHg, the BP [11] was 169 mmHg and the BP [12] was 123 mmHg. The BP [13] was 164 mmHg and 127 mmHg, the BP [14] was 222 mmHg and 125 mmHg and the BP [15] was 184 mmHg. For the same compound, the BP [16] was 192 mmHg, the BP [17] was 206 mmHg and the BP [18] was 200 mmHg. The BP [19] was 164 mmHg, the BP [20] was 213 mmHg and the BP [21] was 213 mmHg. It also gave a BP [22] of 171 mmHg, a BP [23] of 182 mmHg and a BP [24] of 173 mmHg. For the same compound, the BP [25] was 174 mmHg, the BP [26] was 218 mmHg and the Heart rate [27] was “Increased heart rate”. For the same compound, the Heart rate [28] was “Increased heart rate”, the Heart rate [29] was “Increased heart rate” and the BP [30] was 235 mmHg. The BP [31] was 224 mmHg, the BP [32] was 188 mmHg and the BP [33] was 188 mmHg. It also gave a BP [34] of 192 mmHg, a BP [35] of 210 mmHg and a BP [36] of 191 mmHg. The BP [37] was 191 mmHg and the BP [38] was 208 mmHg.
`O=c1c(-c2ccccc2)c(-c2ccccc2)c(-c2ccccc2)nn1CCO` was tested, and the BP [7] was 187 mmHg, the BP [8] was 188 mmHg and the BP [39] was 173 mmHg. For the same compound, the BP [25] was 176 mmHg, the BP [26] was 200 mmHg and the Heart rate [40] was “Increased heart rate”.
`CC(=O)c1c(-c2ccccc2)c(-c2ccccc2)nn(CCO)c1=O` gave a BP [41] of 163 mmHg, a BP [42] of 176 mmHg and a BP [43] of 181 mmHg. The BP [44] was 164 mmHg and the BP [45] was 200 mmHg.
With `Br.CC(=O)c1c(-c2ccc(Cl)cc2)c(-c2ccc(Cl)cc2)nn(CCN)c1=O` the BP [46] was 162 mmHg, the BP [47] was 183 mmHg and the BP [48] was 184 mmHg. The BP [49] was 177 mmHg and the BP [50] was 194 mmHg.
`N#Cc1c(O)nnc(-c2ccc(Cl)cc2)c1-c1ccc(Cl)cc1` gave a BP [51] of 177 mmHg, a BP [8] of 175 mmHg and a BP [24] of 171 mmHg. For the same compound, the BP [25] was 173 mmHg, the BP [26] was 205 mmHg and the Heart rate [52] was 0.
